Test [1] deals with Mycobacterium tuberculosis. The test is described as follows: Antimicrobial activity against Mycobacterium tuberculosis H37Rv infected in BALB/C mouse assessed as bacterial burden in mouse lung at 25 mg/kg, po administered via gavage treated 5 times per week for 3 weeks starting from day 10 post infection (reference value: 7.102 +/- 0.152 log10CFU). It is filed as functional.

Test [2] relates to Mycobacterium tuberculosis. As to the kind of experiment: Antimicrobial activity against Mycobacterium tuberculosis H37Rv after 7 days by MABA. It is filed as functional. Conditions: 168 h. In a few lines: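 Strain H37Rv or clinical isolates grown to late log phase in 7H9-ADC-TG, washed, resuspended in PBS, filtered (8 µm) and frozen. On day 7 Tween 80 and alamar blue added, read 16–24 h later (ex 530/em 590). MIC = lowest concentration giving ≥90% fluorescence reduction versus bacterium-only controls.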
For orientation: Alamar Blue is a resazurin reagent that responds to reducing activity.

Converted amounts (≈) assume the structure as drawn.

What is called MIC90 is an inhibitory concentration at the 90% level, which refers to growth in some studies and to a panel of isolates in others. For `NNC(=O)c1ccncc1` [ISONIAZID], the Activity in test [1] is 1.929 log10CFU. Further, in test [2], the MIC90 was 0.035 µg/mL (≈ 0.255 µM).
